Results from ChEMBL document CHEMBL5303300, “EUbOPEN Chemogenomics Library - Multiplex” (2023).
Where “and” joins values, the source holds several entries; their conditions need not be identical. Equal values may be shown once.

What was measured:
HEK-293T = assay: Multiplex assay against HEK293T; format: toxicity, cell-based; settings: human, number of replicates 2
Procedure, shortened: (§1)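 Phenotypes for tubulin, mitochondrial mass and membrane permeability are expressed as per cents of healthy-nucleus cells. Cells were stained live at seeding with Hoechst33342, BioTracker Green Microtubule Cytoskeleton Dye, MitoTracker Red and Annexin V Alexa Fluor 680, then imaged after compound addition on a CQ1 microscope at 37°C and 5% CO2. Machine-learning gating in CellPathfinder separated Hoechst high-intensity objects from normal cells, divided normal cells by nuclear state (healthy, pyknosed, fragmented) and divided pyknosed cells into mitotic or apoptotic.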

U2OS = assay: Multiplex assay against U2OS; format: toxicity, cell-based; settings: human, number of replicates 2; procedure, shortened: as §1
[1] = 12 h, 1 µM, compound concentration 1 uM
[2] = 12 h, 10 µM, compound concentration 10 uM
[3] = 24 h, 1 µM, compound concentration 1 uM
[4] = 24 h, 10 µM, compound concentration 10 uM
[5] = 48 h, 1 µM, compound concentration 1 uM
[6] = 48 h, 10 µM, compound concentration 10 uM

## CC(C)S(=O)(=O)c1ccccc1Nc1nc(N[C@@H]2CCCN(CCCCCCCNC(=O)COc3cccc4c3C(=O)N(C3CCC(=O)N(C)C3=O)C4=O)C2)ncc1Cl (some centres undefined)
HEK-293T; [1]
  Population Apoptotic (%): 55% and 78%
  Population Fragmented Nuclei (%): 6% and 3%
  Population Healthy Nuclei (%): 84% and 81%
  Population Hoechst High Intensity Objects (%): 11%
  Population Membrane Permeable-Phenotype (%): 0%
  Population Mitochondria Different-Phenotype (%): 39% and 45%
  Population Mitotic Cells (%): 44% and 21%
  Population Normal (%): 88%
  Population Pyknosed Nuclei (%): 8% and 14%
  Population Tubulin-Different-Phenotype (%): 56% and 62%
  Total Cell Count: 479 and 318
HEK-293T; [2]
  Population Apoptotic (%): 60% and 74%
  Population Fragmented Nuclei (%): 3%
  Population Healthy Nuclei (%): 69% and 72%
  Population Hoechst High Intensity Objects (%): 18% and 14%
  Population Membrane Permeable-Phenotype (%): 2% and 3%
  Population Mitochondria Different-Phenotype (%): 76%
  Population Mitotic Cells (%): 39% and 25%
  Population Normal (%): 81% and 85%
  Population Pyknosed Nuclei (%): 26% and 24%
  Population Tubulin-Different-Phenotype (%): 49% and 77%
  Total Cell Count: 464 and 428
HEK-293T; [3]
  Population Apoptotic (%): 48% and 83%
  Population Fragmented Nuclei (%): 2% and 4%
  Population Healthy Nuclei (%): 90% and 85%
  Population Hoechst High Intensity Objects (%): 7%
  Population Membrane Permeable-Phenotype (%): 0%
  Population Mitochondria Different-Phenotype (%): 20% and 21%
  Population Normal (%): 92%
  Population Pyknosed Nuclei (%): 7% and 10%
  Population Tubulin-Different-Phenotype (%): 40%
  Total Cell Count: 702 and 488
HEK-293T; [4]
  Population Apoptotic (%): 82%
  Population Fragmented Nuclei (%): 4% and 5%
  Population Healthy Nuclei (%): 78%
  Population Hoechst High Intensity Objects (%): 18% and 16%
  Population Membrane Permeable-Phenotype (%): 0% and 1%
  Population Mitochondria Different-Phenotype (%): 80% and 91%
  Population Mitotic Cells (%): 17%
  Population Normal (%): 81% and 83%
  Population Pyknosed Nuclei (%): 17% and 16%
  Population Tubulin-Different-Phenotype (%): 90% and 92%
  Total Cell Count: 438 and 432
HEK-293T; [5]
  Population Apoptotic (%): 40% and 66%
  Population Fragmented Nuclei (%): 8% and 4%
  Population Healthy Nuclei (%): 85%
  Population Hoechst High Intensity Objects (%): 8% and 7%
  Population Membrane Permeable-Phenotype (%): 2% and 1%
  Population Mitochondria Different-Phenotype (%): 7% and 11%
  Population Mitotic Cells (%): 60% and 33%
  Population Normal (%): 91% and 92%
  Population Pyknosed Nuclei (%): 5% and 9%
  Population Tubulin-Different-Phenotype (%): 26% and 27%
  Total Cell Count: 1045 and 630
HEK-293T; [6]
  Population Apoptotic (%): 81% and 86%
  Population Fragmented Nuclei (%): 5%
  Population Healthy Nuclei (%): 82% and 78%
  Population Hoechst High Intensity Objects (%): 17% and 20%
  Population Membrane Permeable-Phenotype (%): 0%
  Population Mitochondria Different-Phenotype (%): 46% and 78%
  Population Mitotic Cells (%): 18% and 14%
  Population Normal (%): 82% and 79%
  Population Pyknosed Nuclei (%): 11% and 16%
  Population Tubulin-Different-Phenotype (%): 57% and 65%
  Total Cell Count: 458 and 378
U2OS; [1]
  Population Apoptotic (%): 93% and 83%
  Population Healthy Nuclei (%): 34% and 71%
  Population Hoechst High Intensity Objects (%): 0%
  Population Mitochondria Different-Phenotype (%): 8% and 7%
  Population Mitotic Cells (%): 6% and 16%
  Population Normal (%): 100%
  Population Pyknosed Nuclei (%): 22% and 23%
  Population Tubulin-Different-Phenotype (%): 69% and 61%
  Total Cell Count: 66 and 157
U2OS; [2]
  Population Apoptotic (%): 85% and 77%
  Population Healthy Nuclei (%): 48% and 56%
  Population Hoechst High Intensity Objects (%): 0% and 1%
  Population Membrane Permeable-Phenotype (%): 80% and 93%
  Population Mitochondria Different-Phenotype (%): 66% and 54%
  Population Mitotic Cells (%): 14% and 22%
  Population Normal (%): 100% and 98%
  Population Pyknosed Nuclei (%): 22% and 37%
  Population Tubulin-Different-Phenotype (%): 100%
U2OS; [3]
  Population Apoptotic (%): 85% and 89%
  Population Fragmented Nuclei (%): 26% and 13%
  Population Healthy Nuclei (%): 29% and 51%
  Population Hoechst High Intensity Objects (%): 1% and 0%
  Population Membrane Permeable-Phenotype (%): 0% and 6%
  Population Mitochondria Different-Phenotype (%): 0% and 4%
  Population Mitotic Cells (%): 14% and 10%
  Population Normal (%): 98% and 100%
  Population Pyknosed Nuclei (%): 44% and 34%
  Population Tubulin-Different-Phenotype (%): 77% and 84%
  Total Cell Count: 62 and 166
